Data as given in ChEMBL document CHEMBL1800017, “Resorcylic acid lactones with cytotoxic and NF-κB inhibitory activities and their structure-activity relationships” (J Nat Prod, 2011).
The source made the active and inactive calls. The calls are words filed in the database; no cut-off is given here.

Assays:
SF-268 = test: Cytotoxicity against human SF268 cells after 72 hrs by MTS assay; format: functional, cell-based
How it was run: (§1)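 Continuous 72 h exposure with MTS read-out. IC50 is the concentration reducing cellular proliferation by 50% relative to untreated controls.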

MCF7 = test: Cytotoxicity against human MCF7 cells after 72 hrs by MTS assay; format: functional, cell-based; conditions: MCF7, 72 h; how it was run: as §1
NCI-H460 = test: Cytotoxicity against human H460 cells after 72 hrs by MTS assay; format: functional, cell-based; how it was run: as §1
MDA-MB-435 = test: Cytotoxicity against human MDA-MB-435 cells after 72 hrs by MTS assay; format: functional, cell-based; conditions: MDA-MB-435, 72 h
How it was run: (§2)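 Cells were grown in RPMI 1640 with 10% FBS, penicillin and streptomycin. They were plated at 2500 (HT-29) or 5000 (MDA-MB-435) cells/well and preincubated 16 h at 37 °C in 5% CO2. Test substance was added at final 25, 5, 1, 0.2 and 0.04 µg/mL for 72 h. Read-out was MTS. IC50 is the concentration giving 50% reduction in proliferation versus untreated controls.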

HT-29 [1] = test: Cytotoxicity against human HT-29 cells after 72 hrs by MTS assay; format: functional, cell-based; conditions: HT-29, 72 h; how it was run: as §2
Transcription factor p65 = Transcription factor p65 (Homo sapiens, UniProt Q04206); test: Inhibition of NFkappa p65 isolated from nuclear extract of human HeLa cells by ELISA; format: cell-free
Sequence of Transcription factor p65 (Q04206 whole entry, the tested form may be a part): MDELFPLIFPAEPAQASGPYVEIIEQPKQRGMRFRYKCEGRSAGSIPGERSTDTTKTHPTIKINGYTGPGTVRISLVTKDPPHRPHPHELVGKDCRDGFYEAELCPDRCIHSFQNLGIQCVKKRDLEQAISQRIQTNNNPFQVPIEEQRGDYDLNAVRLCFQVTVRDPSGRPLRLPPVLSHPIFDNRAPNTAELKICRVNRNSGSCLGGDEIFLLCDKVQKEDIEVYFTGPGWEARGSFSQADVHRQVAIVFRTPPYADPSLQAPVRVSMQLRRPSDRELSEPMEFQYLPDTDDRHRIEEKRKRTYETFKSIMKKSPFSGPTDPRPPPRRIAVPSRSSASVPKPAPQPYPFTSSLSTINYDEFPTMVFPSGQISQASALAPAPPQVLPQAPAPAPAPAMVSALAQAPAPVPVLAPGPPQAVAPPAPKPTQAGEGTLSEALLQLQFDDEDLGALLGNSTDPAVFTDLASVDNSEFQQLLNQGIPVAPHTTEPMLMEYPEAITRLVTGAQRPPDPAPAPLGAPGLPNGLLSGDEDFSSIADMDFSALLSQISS

Staphylococcus aureus = test: Antimicrobial activity against Staphylococcus aureus by agar plate diffusion assay; format: functional
How it was run: (§3)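 Agar plate diffusion. Overnight cultures of each organism were seeded into molten LB or Middlebrook 7H9 medium with 1% glycerol and 1.5% agar, held at 50 °C, and poured as plates. Samples in 10 µL MeOH were spotted onto the surface and tested up to 500 µg/mL. Positive controls were penicillin G, novobiocin and streptomycin. Plates were incubated overnight at 37 °C.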

[2] = tested on: Mycolicibacterium smegmatis; test: Antimicrobial activity against Mycobacterium smegmatis by agar plate diffusion assay; format: functional; how it was run: as §3
Escherichia coli [3] = test: Antimicrobial activity against Escherichia coli by agar plate diffusion assay; format: functional; how it was run: as §3
Bacillus subtilis = test: Antimicrobial activity against Bacillus subtilis by agar plate diffusion assay; format: functional; how it was run: as §3
HT-29 [4] = test: Inhibition of mitochondrial membrane potential in human HT-29 cells using JC1 dye staining by fluorescence plate reader assay; format: functional, cell-based
How it was run: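 HT-29 cells exposed to a range of test concentrations, then loaded with JC-1 dye and washed to remove unbound stain. Fluorescence read for monomers (ex 485/em 530 nm, apoptotic) and aggregates (ex 560/em 595 nm, healthy). Staurosporine positive control. Triplicate measurements, at least two independent experiments; IC50 reported.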

Escherichia coli [5] = test: Antimicrobial activity against Escherichia coli at 100 ug/mL by agar plate diffusion assay; format: functional, organism-based
How it was run: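 Agar plate diffusion: overnight E. coli culture seeded into molten LB or Middlebrook 7H9 medium with 1% glycerol and 1.5% agar, held at 50 °C, then poured as assay plates. Samples dissolved in 10 µL MeOH were applied to the plate surface, and controls were treated the same way. Plates were incubated overnight at 37 °C.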

| SMILES | IC50 (SF-268; Homo sapiens, SF-268, 72 h) [µM] | IC50 (MCF7) [µM] | IC50 (NCI-H460; Homo sapiens, NCI-H460, 72 h) [µM] | IC50 (MDA-MB-435) [µM] | IC50 (HT-29 [1]) [µM] | IC50 (Transcription factor p65) [µM] | MIC [2] [µg/mL] | other results |
| --- | --- | --- | --- | --- | --- | --- | --- | --- |
| CC[C@@]1(O)C(=O)OCc2c1cc1n(c2=O)Cc2cc3ccccc3nc2-1 [CAMPTOTHECIN] | 0.04 | 0.07 | < 0.01 | – | – | – | – | – |
| COC(=O)[C@H]1[C@@H](O)[C@@]2(O)c3c(OC)cc(O[C@@H]4O[C@@H]([C@H](O)CO)CO[C@H]4OC)cc3O[C@@]2(c2ccc(OC)cc2)[C@@H]1c1ccccc1 [SILVESTROL] | – | – | – | 0.006 | 0.004 | – | – | – |
| C[C@H]1C/C=C\C(=O)[C@@H](O)[C@@H](O)C/C=C/c2cc(O)cc(O)c2C(=O)O1 | 8.9 | 10.3 | 4.1 | 15.8 | 11.5 | 0.75 | > 500 | MIC (Staphylococcus aureus): > 500 µg/mL; MIC (Escherichia coli [3]): > 500 µg/mL; MIC (Bacillus subtilis): > 500 µg/mL |
| C[C@H]1CCCC(=O)CCCCCc2cc(O)cc(O)c2C(=O)O1 [ZEARALANONE] | > 50 | > 25 | > 25 | – | – | – | – | – |
| CN[C@@H]1C[C@H]2O[C@@](C)([C@@H]1OC)n1c3ccccc3c3c4c(c5c6ccccc6n2c5c31)C(=O)NC4 [STAUROSPORINE] | – | – | – | – | – | – | – | IC50 (HT-29 [4]): 0.0025 µM |
| COc1cc(O)c2c(c1)/C=C/C[C@H](O)[C@H](O)C(=O)CCC[C@H](C)OC2=O | > 50 | > 50 | > 25 | > 50 | > 50 | > 50 | > 500 | MIC (Staphylococcus aureus): > 500 µg/mL; MIC (Escherichia coli [3]): > 500 µg/mL; MIC (Bacillus subtilis): > 500 µg/mL |
| COc1cc(O)c2c(c1)[C@H]1O[C@@H]1C[C@H](O)[C@H](O)C(=O)/C=C\C[C@H](C)OC2=O [HYPOTHEMYCIN] | 12.7 | 16.3 | 4.3 | – | – | – | – | – |
| C[C@H]1CCCC(=O)CCC/C=C/c2cc(O)cc(O)c2C(=O)O1 [ZEARALENONE] | > 50 | > 25 | > 25 | – | – | – | – | – |
| CC1(C)S[C@@H]2[C@H](NC(=O)Cc3ccccc3)C(=O)N2[C@H]1C(=O)O | – | – | – | – | – | – | – | inhibition (Escherichia coli [5]): Active |
| COc1cc(O)c2c(c1)/C=C/C[C@H](O)[C@H](O)C(=O)/C=C\C[C@H](C)OC2=O | 5.1 | 3.8 | 1.2 | 3.3 | 3.6 | 0.25 | > 500 | MIC (Escherichia coli [3]): > 500 µg/mL; MIC (Bacillus subtilis): > 500 µg/mL |
| C[C@H]1CCC[C@@H](O)CCCCCc2cc(O)cc(O)c2C(=O)O1 (stereo in doubt; 12) [TALERANOL] | – | – | – | – | – | – | – | IC50 (SF-268; sf-268): > 25 µM; IC50 (NCI-H460; nci-h460): 9.5 µM |
| COc1cc(O)c2c(c1)/C=C/C[C@H](O)[C@H](O)C(=O)/C=C/C[C@H](C)OC2=O | 5.6 | 4.9 | – | 5.5 | 4.4 | 11.5 | > 500 | MIC (Staphylococcus aureus): > 500 µg/mL |
| COc1cc(O)c2c(c1)/C=C/C[C@H](O)[C@H](O)[C@@H](O)/C=C/C[C@H](C)OC2=O [ZEAENOL] | > 100 | > 100 | > 100 | > 25 | > 25 | > 50 | > 500 | MIC (Escherichia coli [3]): > 500 µg/mL |
| C[C@H]1CCC[C@@H](O)CCCCCc2cc(O)cc(O)c2C(=O)O1 (stereo in doubt; 10) [TALERANOL] | > 50 | > 25 | 15.4 | – | – | – | – | – |
| C[C@H]1CCC[C@H](O)CCCCCc2cc(O)cc(O)c2C(=O)O1 [ZERANOL] | > 50 | > 50 | > 50 | – | – | – | – | – |
| COc1cc(O)c2c(c1)/C=C/C[C@H](O)[C@H](O)[C@H](O)/C=C/C[C@H](C)OC2=O | > 100 | > 100 | > 100 | > 25 | > 25 | > 50 | > 500 | MIC (Staphylococcus aureus): > 500 µg/mL; MIC (Bacillus subtilis): > 500 µg/mL |
